≈ marks a conversion by molar mass, not a printed value.
Tests used:
Assay type in all cases: functional
Acinetobacter baumannii [1] = experiment: Antimicrobial activity against Acinetobacter baumannii isolate 51 harboring GyrA Ser83-Leu and ParC Ser80-Leu mutation at pH 5.8
Procedure, shortened: (§1)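 Agar dilution MIC on Mueller-Hinton agar. For the acidic condition, HCl was added to bring the agar to pH 5.8 before pouring the antibiotic plates, and the pH was checked after the agar set. The standard condition was pH 7.2. Both drugs' plates were made the same day from fresh medium, and MICs were read at the same time.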

Acinetobacter baumannii [2] = experiment: Antimicrobial activity against Acinetobacter baumannii isolate 36 harboring GyrA Ser83-Leu mutation at pH 5.8; procedure, shortened: as §1
Acinetobacter baumannii [3] = experiment: Antimicrobial activity against Acinetobacter baumannii isolate 44 harboring GyrA Ser83-Leu and ParC Glu84-Lys mutation at pH 7.2; procedure, shortened: as §1
Acinetobacter baumannii [4] = experiment: Antimicrobial activity against Acinetobacter baumannii isolate 61 harboring GyrA Ser83-Leu and ParC Ser80-Leu mutation at pH 5.8
Procedure, shortened: (§2)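 Agar dilution MIC on Mueller-Hinton agar acidified to pH 5.8 with HCl before the antibiotic-containing plates were poured. Agar pH was checked after solidifying. Plates were made the same day from fresh medium. Both fluoroquinolones were tested simultaneously against A. baumannii isolates with characterized gyrA/parC genes. MICs are in μg/ml.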

Acinetobacter baumannii [5] = experiment: Antimicrobial activity against Acinetobacter baumannii isolate 27 harboring GyrA Ser83-Leu mutation at pH 7.2
Procedure, shortened: (§3)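 MIC by agar dilution on Mueller-Hinton agar under standard conditions (pH 7.2), against isolates with characterized gyrA/parC genes. Agar pH was checked after solidifying. Plates for both drugs were prepared the same day from freshly made media, and MICs were determined simultaneously with the pH 5.8 set.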

Acinetobacter baumannii [6] = experiment: Antimicrobial activity against Acinetobacter baumannii isolate 65 harboring GyrA Ser83-Leu and ParC Ser80-Leu mutation at pH 5.8; procedure, shortened: as §2
Acinetobacter baumannii [7] = experiment: Antimicrobial activity against Acinetobacter baumannii isolate 23 harboring GyrA Glu87-Gly mutation at pH 7.2; procedure, shortened: as §3
Acinetobacter baumannii [8] = experiment: Antimicrobial activity against Acinetobacter baumannii isolate 66 harboring GyrA Ser83-Leu mutation at pH 7.2
Procedure, shortened: (§4)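 Agar dilution MIC on Mueller-Hinton agar under standard conditions (pH 7.2). Antibiotic-containing plates were made the same day from freshly prepared medium. Agar pH was checked after solidifying. Both fluoroquinolones were tested simultaneously against A. baumannii isolates with characterized gyrA/parC genes. MICs are in μg/ml.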

Acinetobacter baumannii [9] = experiment: Antimicrobial activity against adeB overexpressing Acinetobacter baumannii isolate 68 harboring GyrA Ser83-Leu and ParC Ser80-Leu mutation at pH 7.2; procedure, shortened: as §4
Acinetobacter baumannii [10] = experiment: Antimicrobial activity against Acinetobacter baumannii isolate 45 harboring GyrA Ser83-Leu and ParC Ser80-Leu mutation at pH 7.2; procedure, shortened: as §1
Acinetobacter baumannii [11] = experiment: Antimicrobial activity against Acinetobacter baumannii isolate 46 harboring GyrA Ser83-Leu and ParC Ser80-Leu mutation at pH 7.2; procedure, shortened: as §1
Acinetobacter baumannii [12] = experiment: Antimicrobial activity against Acinetobacter baumannii isolate 47 harboring GyrA Ser83-Leu and ParC Ser80-Phe mutation at pH 7.2; procedure, shortened: as §1

| Structure (SMILES) | MIC (Acinetobacter baumannii [1]) [µg/mL] | MIC (Acinetobacter baumannii [2]) [µg/mL] | MIC (Acinetobacter baumannii [3]) [µg/mL] | MIC (Acinetobacter baumannii [4]) [µg/mL] | MIC (Acinetobacter baumannii [5]) [µg/mL] | MIC (Acinetobacter baumannii [6]) [µg/mL] | MIC (Acinetobacter baumannii [7]) [µg/mL] | MIC (Acinetobacter baumannii [8]) [µg/mL] | MIC (Acinetobacter baumannii [9]) [µg/mL] | MIC (Acinetobacter baumannii [10]) [µg/mL] | MIC (Acinetobacter baumannii [11]) [µg/mL] | MIC (Acinetobacter baumannii [12]) [µg/mL] |
| --- | --- | --- | --- | --- | --- | --- | --- | --- | --- | --- | --- | --- |
| O=C(O)c1cn(C2CC2)c2cc(N3CCNCC3)c(F)cc2c1=O [CIPROFLOXACIN] | > 128 | 128 (≈ 386 µM) | 32 (≈ 96.6 µM) | > 128 | 4 (≈ 12.1 µM) | > 128 | 4 (≈ 12.1 µM) | 32 (≈ 96.6 µM) | – | – | – | – |
| N#Cc1c(N2C[C@@H]3NCCO[C@H]3C2)c(F)cc2c(=O)c(C(=O)O)cn(C3CC3)c12 [FINAFLOXACIN] | 2 (≈ 5.02 µM) | 2 (≈ 5.02 µM) | 16 (≈ 40.2 µM) | 8 (≈ 20.1 µM) | 16 (≈ 40.2 µM) | 8 (≈ 20.1 µM) | 8 (≈ 20.1 µM) | 16 (≈ 40.2 µM) | 64 (≈ 161 µM) | 16 (≈ 40.2 µM) | 16 (≈ 40.2 µM) | 32 (≈ 80.3 µM) |

Source: ChEMBL document CHEMBL1255410, “Activity of the investigational fluoroquinolone finafloxacin against ciprofloxacin-sensitive and -resistant Acinetobacter baumannii isolates” (2010)
